# ERAP1 inh = human ERAP1 aminopeptidase inhibitors, primary screen, biochemical, single point, plate reader; Endoplasmic reticulum aminopeptidase 1 (Homo sapiens), Q9NZ08; recombinant ERAP1, Leu-AMC fluorescence, 60 min; inhibition, % at 10.7 µM; hit rate 0.15% among 340,000;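 active = mean replicate inhibition of at least 30%, or all replicates individually reaching that 30% level; inactive = mean below 30% and not every replicate reaching it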;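 note: 0% = neutral control wells and 100% = L-leucinethiol positive control wells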
# ERp5 block = inhibitors of ERp5-driven insulin aggregation, primary screen, biochemical, turbidity, absorbance 650 nm, single point. Protein disulfide-isomerase A6 (Homo sapiens), Q15084. 90 min. inhibition, % at 9.99 µM. hit rate 0.05% among 350,000. AID 651711, 2012;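 active = mean replicate inhibition above about 25%, with every replicate also reaching it, limit read from the data, passing the limit was not always enough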
# Rin1-Abl PPI inh = inhibitors of Rin1-Abl protein binding, primary screen, biochemical, TR-FRET | AID 588664, 2011 | hit rate 0.4% among 360,000 | inhibition, % at 7.35 µM; in the data active = inhibition above about 5%, passing the limit was not always enough
# CAL PDZ FP-1 = CAL PDZ peptide-binding inhibitors, primary screen, biochemical, fluorescence polarization, Cer-tagged CAL PDZ, HTS; Golgi-associated PDZ and coiled-coil motif-containing protein (Homo sapiens), Q9HD26; purified CAL PDZ, TMR-peptide fluorescence polarization, 1 h; inhibition, % at 20 µM; hit rate 0.02% among 330,000; AID 504414, 2011;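 active = highest replicate inhibition of at least 40%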;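 note: plate controls were DMSO neutral control wells for no effect and unlabeled competitor peptide control wells for full effect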
#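 Material: tagged CAL PDZ protein CerCALP, purified; buffer or medium: sodium phosphate/NaCl buffer pH 7.4 with TCEP, IgG, Thesit; also added: fluorescent TMR peptide probe; schedule: 1 h incubation at room temperature before polarization reading; technique: fluorescence polarization from S- and P-plane intensities, G-factor corrected; control set: unlabelled peptide and DMSO controls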
# PDI turbidity = inhibitors of human PDI, primary screen, biochemical, turbidity, single point, plate reader; Protein disulfide-isomerase (Homo sapiens), P07237; PDI insulin aggregation turbidity, A650, 90 min; inhibition, % at 10 µM; hit rate 0.052% among 350,000;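 active = mean inhibition across replicates of 30% or more, whatever share of single replicates reach that level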
# Target sequence (P07237 whole entry, looked up): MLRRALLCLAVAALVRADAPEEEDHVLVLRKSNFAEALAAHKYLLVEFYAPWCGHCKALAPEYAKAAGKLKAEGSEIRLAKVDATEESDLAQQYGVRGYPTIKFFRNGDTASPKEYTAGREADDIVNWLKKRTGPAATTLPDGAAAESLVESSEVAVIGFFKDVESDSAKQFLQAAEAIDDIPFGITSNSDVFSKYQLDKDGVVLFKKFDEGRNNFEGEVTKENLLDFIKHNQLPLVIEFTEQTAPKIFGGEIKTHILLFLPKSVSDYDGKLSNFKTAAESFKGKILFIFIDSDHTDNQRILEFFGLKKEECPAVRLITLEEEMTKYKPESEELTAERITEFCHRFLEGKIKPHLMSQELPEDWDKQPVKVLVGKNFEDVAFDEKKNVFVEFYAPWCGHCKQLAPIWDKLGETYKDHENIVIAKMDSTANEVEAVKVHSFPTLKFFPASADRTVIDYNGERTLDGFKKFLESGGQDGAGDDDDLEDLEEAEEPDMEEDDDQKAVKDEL
# CAL PDZ FP-2 = untagged CAL PDZ binding inhibitors, primary screen, biochemical, fluorescence polarization, HTS. AID 602252, 2012. hit rate 0.92% among 300,000. Golgi-associated PDZ and coiled-coil motif-containing protein (Homo sapiens), Q9HD26. inhibition, % at 24.9 µM. purified CAL PDZ, TMR-peptide fluorescence polarization, 1 h;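 active = mean inhibition of at least 30% with at least half of replicates also reaching 30%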;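 note: 0% = DMSO neutral control and 100% = excess unlabeled competitor peptide PRC23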
# * marks the source's active call; other numbers are inactive results; . = not tested or not shown. A selection: hits, their analogues and other compounds. The true share with any hit is near 1.1%.
SMILES,ERAP1 inh,ERp5 block,Rin1-Abl PPI inh,CAL PDZ FP-1,PDI turbidity,CAL PDZ FP-2
CCCNC(=O)C[C@H]1C[C@H]2c3cc(NC(=O)Nc4ccccc4F)ccc3O[C@H]2[C@H](CO)O1,3,0,.,.,.,.
CCC(C)N(C(=O)COC(=O)c1nc2nc(C)cc(C)n2n1)C1CCS(=O)(=O)C1 (centres undefined),88*,15,1,2,-4,1
O=C(c1ccc2c(c1)OCO2)N1CC2(C1)[C@H](c1ccccc1)[C@@H](CO)N2C(=O)C1CC1,-1,-1,.,.,.,.
CCOC(=O)C1(CCOc2ccccc2)CCN(Cc2cnc(SC)nc2)CC1,-3,1,-3,-1,-7,46*
CC(=O)c1cccc(S(=O)(=O)NCC(C)(C)N2CCOCC2)c1,-2,2,1,0,-1,0
CC1=CC(C)C2(COC(c3ccc[n+](C)c3)OC2)C(C)C1 (centres undefined),106*,-6,1,-2,-1,-1
Cc1ccc(S(=O)(=O)N(C)C[C@@H]2Oc3c(NC(=O)NC(C)C)cccc3C(=O)N([C@@H](C)CO)C[C@@H]2C)cc1,0,1,.,.,.,.
Cc1cc([N+](=O)[O-])nn1CC(=O)NCc1ccc(Cl)cc1,7,4,-2,-1,4,-3
COc1ccccc1CNc1ccc2nnc(CCNC(=O)c3ccccc3)n2n1,.,1,1,-2,-1,54*
Cc1nc(N2CCOCC2)c2cc(-c3ccccc3)sc2n1,.,.,-7,-2,3,-6
Cc1noc(C)c1NC(=O)N(C)C[C@@H]1OCCCC[C@H](C)Oc2ccc(NC(=O)c3ccccc3)cc2C(=O)N([C@@H](C)CO)C[C@H]1C,2,2,.,.,.,.
COC(=O)C1C(=O)C=C(Nc2ccc(F)cc2F)CC1c1ccc(OC)cc1 (centres undefined),-2,3,0,-3,-7,-1
COCC#Cc1cnc2c(c1)C(=O)N([C@H](C)CO)C[C@H](C)[C@H](CN(C)C(=O)Nc1ccccc1F)O2,6,-2,.,.,.,.
CCOC(=O)C1(CCOc2ccccc2)CCN(Cc2ccc(C)o2)CC1,2,-2,3,-1,5,53*
c1ccc(N/N=C(\Cc2nc3ccccc3[nH]2)c2ccccc2)cc1,0,2,3,-4,1,-2
CC(=O)OC[C@H]1O[C@@H](Oc2cc(O)cc3oc(-c4ccc(O)cc4)cc(=O)c23)[C@H](O[C@@H]2O[C@@H](C)[C@H](O)[C@@H](O)[C@H]2O)[C@@H](O)[C@@H]1O,0,2,-3,-3,39*,-7
COc1ccc(NC(=O)N(C)C[C@H]2Oc3ccc(NS(=O)(=O)c4ccccc4)cc3C(=O)N([C@@H](C)CO)C[C@@H]2C)cc1,2,33*,.,.,.,.
O=C(OCC(=O)N1CCC(Cc2ccccc2)CC1)c1ccccc1,5,-3,0,-2,3,31*
Cc1cccc(-c2ccc([C@@H]3[C@@H](CO)N4C(=O)CN(S(=O)(=O)c5cccc(F)c5)C[C@@H]34)cc2)c1,0,1,.,.,.,.
O=C(OCC(=O)N1CCOCC1)c1ccc(O)cc1,2,16,1,0,-7,126*
COCc1[nH][nH]c(=O)c1/C=N/N1CCOCC1,-1,-5,3,-1,-7,43*
O=C1NC[C@H](Cc2ccccc2)N(C[C@@H]2CCCN2C[C@H](Cc2ccc(O)cc2)N2C[C@H](Cc3ccc(O)cc3)N(CCc3ccccc3)C(=O)C2=O)C1=O,-4,-4,.,.,.,.
O=C(COC(=O)Cn1cnc2ccccc21)Nc1cc(S(=O)(=O)N2CCOCC2)ccc1Cl,.,5,1,0,3,-7
CC(C)[C@H](NC(=O)[C@H](CCCN=C(N)N)NC(=O)NC(Cc1ccccc1)C(=O)O)C(=O)NC(C=O)CCCN=C(N)N (some centres undefined),35*,1,0,0,2,-2
COCCSc1nnc(NC(=O)Cc2ccc(OC)cc2)s1,6,4,3,0,-9,49*
SMILES,ERAP1 inh,ERp5 block,Rin1-Abl PPI inh,CAL PDZ FP-1,PDI turbidity,CAL PDZ FP-2
COc1ccc(NC(=O)CN(C)C(=O)Cn2cnc3c2c(=O)n(C)c(=O)n3C)cc1,7,-1,3,-3,-3,0
Oc1cc(O)c2c(c1)O[C@H](c1ccc(O)c(O)c1)[C@@H](O)C2,-3,-1,10,-1,-2,7
CCN(C(=O)c1ccc2c(SCC(=O)O)c3c(nc2c1)CCC3)c1cc(Cl)ccc1OC,-4,0,0,0,-2,101*
CO[C@H]1CN(C)C(=O)c2cc(NS(C)(=O)=O)ccc2OC[C@@H](C)N(C(=O)CC2CC2)C[C@@H]1C,1,-6,.,.,.,.
O=c1cc(-c2ccc(O)cc2)oc2cc(O)c([C@@H]3O[C@H](CO)[C@@H](O)[C@H](O)[C@H]3O)c(O)c12,2,-2,-1,0,.,15
COc1ccc(-n2nnc3c(=O)n(CC(=O)N4CCCc5ccccc54)cnc32)cc1,3,4,-3,-1,.,-8
O=C(Nc1ccccc1C(=O)Nc1ccccn1)c1ccc([N+](=O)[O-])cc1,7,-6,-5,0,-3,43*
COc1ccccc1CC(=O)NCc1nn(-c2ccccc2)nc1C,-3,3,0,1,-5,65*
CCOc1ccc(CN2C(=O)c3ccccc3C2=O)cc1C(=O)NC1CC(C)(C)NC(C)(C)C1,49*,3,2,-3,-2,-1
O=C(N[C@H]1CC[C@H](CCNS(=O)(=O)c2ccc(Cl)cc2)O[C@H]1CO)c1cnccn1,0,2,.,.,.,.
O=C(CSc1nc2ccccc2[nH]1)NCc1ccco1,0,-2,0,-3,-1,-1
CC(C)NC(=O)COC(=O)c1ccc(NS(=O)(=O)c2ccc3c(c2)OCCO3)cc1,.,.,2,1,-12,-3
S=c1nccc(-c2ccc(Cl)cc2)[nH]1,-1,5,-2,.,0,.
CN1[C@@H]2c3ccc(C4=CCCCC4)c(=O)n3C[C@H]1[C@H](CO)[C@H]2C(=O)N1CCCCC1,-2,-10,.,.,.,.
Cc1ccc(/C=N/N(C)S(=O)(=O)c2ccc(C)cc2)cc1,2,0,-2,.,-8,49*
CC(=O)c1cccc(NC(=O)c2cccc3ccccc23)c1,0,5,3,-1,0,52*

# Screening data as filed in PubChem BioAssay.
